Records with an inconclusive call do not appear.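 Rule for the calls, unless noted: active = cell viability at or below a set limit in both duplicate runs, the limit being the all-compound median minus 4 SD (cut at about 23% in these data, passing the limit was not always enough); inconclusive = no clear call, values can overlap the other calls; inactive = the rest.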
Key:
[1] = S. cerevisiae growth inhibition in permissive medium (OD615), pilot counter-assay for S. cerevisiae lifespan shortening project, permissive growth control (AID 705;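 active = growth inhibition above 25% in both replicates, a cutoff set 3 SD above the mean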); conditions: OD615, 24 h, at 10 µM, hits give high values
In short: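 Test system: Saccharomyces cerevisiae strain carrying genetically modified DeaD replicative-lifespan system; buffer or medium: SC raffinose/galactose permissive medium; dosing: one dose 10 µM, DMSO 0.25% final; times: 24 h exposure, 30 °C; measured by: OD at 615 nm; read-out basis: growth inhibition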

[2] = S. cerevisiae growth inhibition in restrictive medium, OD615, pilot screen, restrictive growth control, yeast lifespan reduction project (AID 706;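 active = growth inhibition above a set limit, 3 SD over mean compound inhibition, in both replicates, cut at about 43% in these data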;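 note: modified DeaD lifespan yeast strain shifted to restrictive glucose medium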); conditions: OD615, 48 h, at 10 µM, hits give high values
In short: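 material = engineered S. cerevisiae DeaD strain | buffer or medium = glucose-based CSMM-D restrictive medium | dosing = one concentration, 10 µM final, 0.25% DMSO | schedule = 4 h pre-growth plus 48 h compound exposure, 30 °C | detection = OD615 absorbance reading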

[3] = doxorubicin toxicity protection in MRP-1 cells – H69AR cells, CellTiter-Glo, duplicate, MRP-1 activator project, pilot screen (AID 807;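 active = viability increase at or above a cutoff of the median across tested compounds plus 3 SD, cut at about 8.5% in these data, passing the limit was not always enough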;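 note: compound pretreatment 18-22 h then 72 h combined with doxorubicin; 0% = doxorubicin alone and 100% = vehicle without doxorubicin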); conditions: H69AR viability with doxorubicin, CellTiter-Glo luminescence; at 10 µM; hits give high values
[4] = viability of HCT116 without oncogenic beta-catenin – human colon tumor cells, pilot screen (AID 823); conditions: HCT116 beta-catenin knockout viability, CellTiter-Glo, 60 h; at 10 µM; hits give low values;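 note: 0% = wells killed by 20 µM Hyamine and 100% = untreated DMSO cell wells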
[5] = viability of PTEN-null HCT116 cells – cell-based, HCT116 clonal line, CellTiter-Glo, pilot screen (AID 824;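 active = viability at or below 27.92% in each of two runs, the all-compound median minus 4 SD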;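 note: 0% = 20 µM Hyamine control and 100% = vehicle cell control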); conditions: HCT116 PTEN-deleted viability, 60 h, at 10 µM, hits give low values
[6] = RAM pathway blockade in budding yeast – dse1pr::URA3 reporter, 5-FOA selection, pilot screen (AID 869;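 active = inhibition over a set limit, the all-compound mean plus 3 SD, in both replicate runs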;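 note: 0% = DMSO wells with no growth and 100% = 10 µM 1-NA-PP1 with full growth; RAM network block rescues cells from 5-FOA so hits raise OD615 growth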); conditions: S. cerevisiae dse1pr::URA3 5-FOA growth, OD615, 2 d; at 10 µM; hits give high values; strain carries analog-sensitive mutant Cbk1 kinase
[7] = RAM signaling pathway blockade in yeast – S. cerevisiae, Pdr1DBD-CYC8 efflux-inhibited sensitized strain, primary screen (AID 1298;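 active = RAM network inhibition above 8.4% in each of two replicates, 3 SD over the compound average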;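 note: 0% = DMSO untreated cells without growth and 100% = 10 µM 1-NA-PP1 full growth; higher means more yeast growth rescued from 5-FOA killing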); conditions: S. cerevisiae cbk1-as DSE1-URA3 strain, 5-FOA growth OD615, 2 d; at 50 µM; hits give high values

CCOc1ccccc1NC(=O)C1CCC(CNc2c(N3CCOCC3)c(=O)c2=O)CC1 (stereo not drawn)
inactive: growth inhibition [1] 0.95% | growth inhibition [2] -1.83% | viability increase [3] -0.66% | viability [4] 108% | viability [5] 92.7% | inhibition [6] 1.43% | RAM network inhibition [7] 1.18%

Cc1nc(-c2ccc3c(c2)OCO3)cs1
inactive: growth inhibition [1] -3.71% | growth inhibition [2] -1.42% | viability increase [3] 0.2% | viability [4] 102% | viability [5] 101% | inhibition [6] 1.68% | RAM network inhibition [7] 2.38%

CCN(CC)S(=O)(=O)c1ccc(C(=O)OCCN2C(=O)CCC2=O)cc1
inactive: growth inhibition [1] -4.98% | growth inhibition [2] 10.3% | viability increase [3] 0.48% | viability [4] 102% | viability [5] 101% | inhibition [6] 0.755% | RAM network inhibition [7] 4.16%

CCCCN(C)c1nc(-c2ccco2)c2c(c1C#N)CC(C)(C)OC2
inactive: growth inhibition [1] -9.48% | growth inhibition [2] 0.09% | viability increase [3] -4.56% | viability [4] 96.3% | viability [5] 98.3% | inhibition [6] 1.63% | RAM network inhibition [7] -0.79%

Cn1nnnc1SCC(=O)Nc1ccc(N2CCOCC2)cc1
inactive: growth inhibition [1] -4.58% | growth inhibition [2] 7.83% | viability increase [3] -1.01% | viability [4] 95.8% | viability [5] 97.5% | inhibition [6] 0.97% | RAM network inhibition [7] 0.68%

COc1cccc(NS(=O)(=O)c2nc3nc(C)cc(C)n3n2)c1
inactive: growth inhibition [1] -10.2% | growth inhibition [2] -2.87% | viability increase [3] -1.57% | viability [4] 108% | viability [5] 98.9% | inhibition [6] 2.01% | RAM network inhibition [7] -1%

Cc1ccc(C)c(NC(=O)CSc2nnc(-c3ccccc3)n2N)c1
inactive: growth inhibition [1] -4.36% | growth inhibition [2] -8.22% | viability increase [3] -1.93% | viability [4] 109% | viability [5] 90.1% | inhibition [6] 1.5% | RAM network inhibition [7] 3.95%

CN1CCN(C(=O)c2ccc3c(c2)N(Cc2cccc(Cl)c2)C(=O)c2ccccc2S3=O)CC1 (stereo not drawn)
inactive: growth inhibition [1] -4.92% | growth inhibition [2] -10.7% | viability increase [3] -3.66% | viability [4] 102% | viability [5] 99.1% | inhibition [6] 0.63% | RAM network inhibition [7] 6.41%

COC(=O)c1cc(=O)nc2scc(C)n12
inactive: growth inhibition [1] -13% | growth inhibition [2] -18.9% | viability increase [3] -0.3% | viability [4] 103% | viability [5] 99.5% | inhibition [6] 0.885% | RAM network inhibition [7] 4.74%

N#Cc1ccc(OCCN2C(=O)NC3(CCSC3)C2=O)cc1 (stereo not drawn)
inactive: growth inhibition [1] -2.65% | growth inhibition [2] -19% | viability increase [3] -1.88% | viability [4] 101% | viability [5] 94.4% | inhibition [6] 0.975% | RAM network inhibition [7] 0.56%

COc1cccc(-c2nc(C(N)=O)c3[nH]c(=O)n(-c4ccccc4)c3n2)c1OC
inactive: growth inhibition [1] -8.87% | growth inhibition [2] -8.02% | viability increase [3] -4.58% | viability [4] 99.4% | viability [5] 95.9% | inhibition [6] 3.04% | RAM network inhibition [7] -0.2%

Cn1c(C(=O)N2CCN(Cc3ccccc3)CC2)cc2c(=O)n(C)c3ccccc3c21
inactive: growth inhibition [1] 7.94% | growth inhibition [2] 3.57% | viability increase [3] -4.21% | viability [4] 74.8% | viability [5] 74.8% | inhibition [6] 0.905% | RAM network inhibition [7] 1.37%

c1ccc(Cn2c(CSc3nnnn3-c3ccccc3)nc3ccccc32)cc1
inactive: growth inhibition [1] 0.645% | growth inhibition [2] 5.56% | viability increase [3] -2.93% | viability [4] 96.3% | viability [5] 95% | inhibition [6] 1.48% | RAM network inhibition [7] 5.11%

CCSC1=C(C#N)C(c2ccc(C)s2)CC(=O)N1 (stereo not drawn)
inactive: growth inhibition [1] -16.1% | growth inhibition [2] -6.45% | viability increase [3] -0.29% | viability [4] 95.8% | viability [5] 94.1% | inhibition [6] 0.425% | RAM network inhibition [7] 0.57%

CCOC(=O)N1CCN(C(=O)c2ccccc2NC(=O)COc2ccccc2C)CC1
inactive: growth inhibition [1] -9.27% | growth inhibition [2] 3.48% | viability increase [3] -1.77% | viability [4] 86.3% | viability [5] 82.2% | inhibition [6] 1.29% | RAM network inhibition [7] 5.67%

CNC(=O)c1sc2nc(-c3ccc(OC)cc3)cn2c1C
inactive: growth inhibition [1] 3.27% | growth inhibition [2] 2.45% | viability increase [3] 1.57% | viability [4] 104% | viability [5] 106% | inhibition [6] 2% | RAM network inhibition [7] 0.64%

COc1cc(NC(=O)c2cc(-c3cccc(O)c3)on2)cc(OC)c1OC
inactive: growth inhibition [1] -13.9% | growth inhibition [2] 3.45% | viability increase [3] -6.05% | viability [4] 89.8% | viability [5] 75.3% | inhibition [6] 4.79% | RAM network inhibition [7] 6.05%

CCCC(=O)NC(C)c1nc2ccccc2n1C (stereo not drawn)
inactive: growth inhibition [1] -18.7% | growth inhibition [2] -2.34% | viability increase [3] 2.12% | viability [4] 101% | viability [5] 102% | inhibition [6] 1.45% | RAM network inhibition [7] 1.79%

Cc1nn(Cc2c(Cl)cccc2Cl)c(C)c1NC(=O)c1cc(C(C)C)on1
inactive: growth inhibition [1] -10.6% | growth inhibition [2] 0.6% | viability increase [3] -1.33% | viability [4] 74.2% | viability [5] 62.9% | inhibition [6] 2.81% | RAM network inhibition [7] 2.56%

Cc1ccc(O)c(-c2cc(C(F)(F)C(F)F)nc(-c3ccccc3)n2)c1
inactive: growth inhibition [1] -21.9% | growth inhibition [2] -10.4% | viability increase [3] -5.33% | viability [4] 66.7% | viability [5] 73% | inhibition [6] 2.58% | RAM network inhibition [7] 7.06%

COc1cccc(-n2nnc3c(=O)n(C/C=C/c4ccccc4)cnc32)c1
inactive: growth inhibition [1] -5.38% | growth inhibition [2] -7.15% | viability increase [3] 0.57% | viability [4] 92.3% | viability [5] 86.9% | inhibition [6] 3.2% | RAM network inhibition [7] 2.07%

Cc1cc(C)c(S(=O)(=O)N2CCN(C)CC2)c(C)c1
inactive: growth inhibition [1] -9.57% | growth inhibition [2] -13.9% | viability increase [3] 1.1% | viability [4] 101% | viability [5] 101% | inhibition [6] 0.885% | RAM network inhibition [7] 1.78%

Cc1nc2ncnn2c(C)c1Cc1ccc(Cl)cc1F
inactive: growth inhibition [1] -9.96% | growth inhibition [2] -18.8% | viability increase [3] -1.72% | viability [4] 95.7% | viability [5] 92.2% | inhibition [6] 0.26% | RAM network inhibition [7] 6.16%

N#Cc1ccc(Oc2cccc(C(=O)O)c2)cc1C#N
inactive: growth inhibition [1] -13.1% | growth inhibition [2] -3.21% | viability increase [3] -0.11% | viability [4] 94.8% | viability [5] 92.7% | inhibition [6] 1.34% | RAM network inhibition [7] 2.14%
